Laboratory results reported in the EternaBench riboswitch data.

System: MS2 coat protein
Test: apparent Kd, MS2 coat protein; higher = weaker binding; RNA-MaP array; FMN 200 µM where present
Outline: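 Designs were transcribed by stalled E. coli RNA polymerase on Illumina sequencing-chip clusters. They were titrated with SNAP-549-labelled MS2 coat protein from 0.7 or 1.5 nM, doubling to 3 µM, in 100 mM Tris-HCl pH 7.5, 80 mM KCl, 4 mM MgCl2, BSA, DTT, yeast tRNA and Tween-20, without and then with constant ligand. The apparent Kd is the median of filtered per-cluster fits after normalisation of green signal to red-channel RNA signal and control-cluster median Fmax.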

[1] = designed as: OFF switch for flavin mononucleotide, no ligand
[2] = ligand present: flavin mononucleotide, designed as: OFF switch for flavin mononucleotide
[3] = designed as: ON switch for flavin mononucleotide, no ligand
[4] = ligand present: flavin mononucleotide, designed as: ON switch for flavin mononucleotide

Sequence	apparent Kd [1]	apparent Kd [2]	apparent Kd [3]	apparent Kd [4]
GGAAUAAAUGCAGGAUAUACGUGGAAAGCUUUCAACAUGAGGAUCACCCAUGUAGAAGGGCAUCUCCCGACCGAAGCGGAUCUC	5.8 nM	6.27 nM		
AUUUCGACCACAGGAUAUGUUUGACCGAUACUUACAGAAGGGUGGUCCACGCGCACAAGCACAUGAGGAUCACCCAUGUAACGA			20.1 nM	60.7 nM
UUAUUGGGACAGAAGGGCAUUUACAUGAGGAUCACCCAUGUGUAUAGUUGCAGGAUAUGUAUUACAUGUGAAUCAUCAAAGUGC			75.5 nM	25.5 nM
AUUAAACAUGAGGAUCACCCAUGUCAACAAAGUCGAGGAUAUGGGCAUAUUAUCUUAUAACCAGAAGGCGAAUAAU			222 nM	37 nM
CUAAAUCAUGUAGGAUAUGCAUGGCGAAGCUACGCAGAAGGACAUGAGGAUCACCCAUGUCUCUCCGUCUGCGUACAGACGGAG	20.5 nM	119 nM		
AACAUACAUGAGGAUCACCCAUGUUCCGGCAGGCUAGGAUAUCAAUCGAAAGUGUUAUAAUGAGAAGGAGCAUAAA			49 nM	29.4 nM
CACUCAUGUCUAGGAUAUGAGUGACAAGCGCGAAGUUUUUUCGGCGCUAGCUCAGAAGGAGACAUGAGGAUCACCCAUGUAAGG	69.1 nM	18.2 nM		
UUAACUCAUGUAGGAUAUGCAUGGCGAAGCUACGCAGAAGGACAUGAGGAUCACCCAUGUUCUAGCUACCGAGUUCGGUGGCAA	92 nM	272 nM		
GGAGGGACAGCAGGAUAUGAGUGGGACGCACUGUGUACGCGGGUGUGGAUGUCAGAAGGGCUGACAUGAGGAUCACCCAUGUAA			114 nM	55.4 nM
AAUUAUUUUUGAGGAUAUGGUAGUGAAACACUACCAGAAGGCGGAAUAAACAUGAGGAUCACCCAUGUGAGCCUGAUGCUUAUG	22 nM	42.6 nM		
GUCAGCUCGUGAGGAUAUACAACACUGCUUCGGCAGUGUAUAAAGAUCACAUGAGGAUCACCCAUGUAGAAGGCACGAGCUGAU	15.2 nM	213 nM		
CCGGUUUAGGAGGAUAUAGGAGUCGAUAGACACCUAGAAGGCCUAACAUGAGGAUCACCCAUGUGACCUACCGG	51.1 nM	177 nM		
GUACUGUAGUGAGGAUAUACGAGCUCGAUAGAGCGGCGAUCCAUAUAUACAUGAGGAUCACCCAUGUAGAAGGCACUUCAGUAC	7.07 nM	96.5 nM		
CGCAGGAUACAGAAGGAGUUAUUGAGAGGUUUACUAGGAUAUGUUCACAUGAGGAUCACCCAUGUCGUAUGGUUUUUUGUUGCG	22.6 nM	16.1 nM		
GGAUGACAUAGUCAUCCUUAACGAACAUGAGGAUCACCCAUGUAGGAUAUGCUACUCAAAGAGUAGCAGAAGGGCGUGUGUCUU	42.6 nM	49 nM		
GUAGCUACUAUUAUACAUGAGGAUCACCCAUGUUACAUGGGUAAGGAUAUUGAAGUUAUGAUUAUCAAGAAGGUACUAUGCUAC			511 nM	118 nM
UCCUCUUUGAAGAAGGCGUGGCCAUGCAAGCCGCGAGGAUAUUCACAUGAGGAUCACCCAUGUGGAUUUCAGUCCGCUCAAAAC	13.4 nM	68 nM		
GGAAAGUGAGGAUAUGGUAAUUUAAUUAUUAAUUAAUUAAUCCAGAAGGCACAUGAGGAUCACCCAUGUAAAGG	35.9 nM	61.4 nM		
ACUGUGCAUUAGAAGGGUGCGCGGCAAUCGCGCACAGGAUAUGAUGACAUGAGGAUCACCCAUGUCUGUGUCACCUGGGUGUCG	13.3 nM	83.8 nM		
GGAAGCUCAACGGAGCUAAGGUAGAAGGAUAUCCACGGCUAUAUCCACAUGAGGAUCACCCAUGUGGAGAAGGUCUAUCUUAAG	5.83 nM	10.4 nM		
AGCGGCGCAGACCACCGCAAAACCAGAAGGACAUGAGGAUCACCCAUGUAACAAAACAGGGCGGUGUAGGAUAUGGCAGACCCA	8.87 nM	7.71 nM		
AAUGUUUGAUUCCACCUAUACAUGAGGAUCACCCAUGUUAUCGAGGAUAUGCAUUAGAGUGUUUAGCAGAAGGCGAUGUAAUUG	8.34 nM	23 nM		
AAGCGCUGUCAAGGAUAUCCGAAAAGAGAAUAAGGAGAAGGUGACAUGAGGAUCACCCAUGUGCACUGGGUGGACGCGCGCUCC	549 nM	196 nM		
CUUCGUAUAGAGGAUAUAGGUUACUGCGGUAUCCUAGAAGGCUGUACAUGAGGAUCACCCAUGUACUUCAGAUC	13.9 nM	18.2 nM		
